Assay results published in ChEMBL document CHEMBL1139834, “Synthesis and structure-activity relationships of new benzodioxinic lactones as potential anticancer drugs” (J Med Chem, 2007).

Tests used:
Type in all cases: functional
SF-295 = assay: Antitumor activity against human SF295 cell line
Method in brief: (§1)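 Human tumour cell line panel. GI50 is the concentration giving 50% growth inhibition, averaged over at least two determinations. LC50 is the concentration killing 50% of cells in a […] assay.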

A498 = assay: Antitumor activity against human A498 cell line; method in brief: as §1
UO-31 = assay: Antitumor activity against human UO31 cell line
Method in brief: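 Human tumour cell lines from a selected panel. GI50 is the concentration giving 50% growth inhibition, averaged from at least two determinations. LC50 is the concentration killing 50% of cells in a […] assay.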

COLO 205 = assay: Antitumor activity against human Colo205 cell line; method in brief: as §1
EKVX = assay: Antitumor activity against human EKVX cell line; method in brief: as §1
LOX IMVI = assay: Antitumor activity against human LOX IMVI cell line; method in brief: as §1
[1] = Antitumor activity against human IGROVI cell line; method in brief: as §1
CAKI-1 = assay: Antitumor activity against human CAKI1 cell line; method in brief: as §1
NCI-H23 = assay: Antitumor activity against human NCI-H23 cell line; method in brief: as §1
MOLT-4 = assay: Antitumor activity against human MOLT4 cell line; method in brief: as §1
MDA-N = assay: Antitumor activity against human MDA-N cell line; method in brief: as §1
MCF7 = assay: Antitumor activity against human MCF7 cell line; method in brief: as §1
SNB-19 = assay: Antitumor activity against human SNB19 cell line; method in brief: as §1
SF-268 = assay: Antitumor activity against human SF268 cell line; method in brief: as §1
CCRF-CEM = assay: Antitumor activity against human CCRF-CEM cell line; method in brief: as §1
RXF 393 = assay: Antitumor activity against human RXF393 cell line; method in brief: as §1
L1210 = assay: Cell cycle arrest in mouse L1210 cell line by accumulation at G2/M phase at 5 uM after 24 hrs
Method in brief: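 L1210 cells in RPMI 1640 with 2 mM L-glutamine, penicillin, streptomycin and 20% heat-inactivated horse serum, 5% CO2, 37 °C, exposed to several drug concentrations. Cells fixed in 70% ethanol, washed, stained 30 min at room temperature with propidium iodide plus RNAse in PBS, then flow cytometry. Read-out is percentage of cells in each cycle phase after 24 h exposure.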

[2] = read-out: LC50 (the source's name)

In the case of `CCCCc1c2c(c(C)c3c1C(=O)OC3)Oc1ccccc1O2`, the GI50 (SF-295) is reported as 0.447 µM, the CC50 (SF-295; [2]) is reported as 100 µM and the GI50 (A498) is reported as 0.776 µM. For the same compound, the CC50 (A498; [2]) was 100 µM, the GI50 (UO-31) was 2.24 µM and the CC50 (UO-31; [2]) was 100 µM. For the same compound, the GI50 (COLO 205) was 0.741 µM, the CC50 (COLO 205; [2]) was 100 µM and the GI50 (EKVX) was 2.95 µM. For the same compound, the CC50 (EKVX; [2]) was 100 µM, the GI50 (LOX IMVI) was 1.23 µM and the CC50 (LOX IMVI; [2]) was 100 µM. For the same compound, the GI50 [1] was 0.282 µM, the CC50 [1, 2] was 10 µM and the GI50 (CAKI-1) was 26.3 µM. The CC50 (CAKI-1; [2]) was 100 µM, the GI50 (NCI-H23) was 2.63 µM and the CC50 (NCI-H23; [2]) was 100 µM. It also gave a GI50 (MOLT-4) of 0.447 µM, a CC50 (MOLT-4; [2]) of 100 µM and a GI50 (MDA-N) of 0.117 µM. It also gave a CC50 (MDA-N; [2]) of 60 µM, a GI50 (MCF7) of 1.23 µM and a CC50 (MCF7; [2]) of 100 µM. The GI50 (SNB-19) was 0.589 µM, the CC50 (SNB-19; [2]) was 100 µM and the GI50 (SF-268) was 0.977 µM. The CC50 (SF-268; [2]) was 100 µM, the GI50 (CCRF-CEM) was 0.501 µM and the CC50 (CCRF-CEM; [2]) was 100 µM. It also gave a GI50 (RXF 393) of 0.977 µM, a CC50 (RXF 393; [2]) of 100 µM and an Activity (L1210) of 67%.
